3 compounds from ChEMBL document CHEMBL1122908, “10-Ketonaltrexone and 10-ketooxymorphone” (J Med Chem, 1985) can be followed below.

The target in test [1] is Kappa-type opioid receptor (Cavia porcellus) (UniProt P41144). Briefly: (§1) Inhibitory binding constant in guinea pig brain homogenate was reported at Opioid receptor kappa 1 at temperature 25 degree Celsius labeled with (-)-[3H]immazocine (0.1 nM). The test is classed as tissue-based.
Test [2] concerns the target Mu-type opioid receptor (Cavia porcellus) (UniProt P97266). Kind of test: Inhibitory binding constant in guinea pig brain homogenate was reported at mu site at a temperature 25 degree Celsius labeled with [3H](D-Ala2-MePhe4,Gly-ol5)enkephalin(1nM). The test is classed as tissue-based.
The species named for another test is Cavia porcellus. Briefly: Agonist activity in the guinea pig ileum longitudinal muscle myenteric plexus. The test is classed as functional. An outline of the steps: (§2)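 Isolated guinea pig ileum myenteric plexus–longitudinal muscle or mouse vas deferens preparations, run at 25 °C, testing opioid agonist potency.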
A further test is filed under the species Mus musculus. Briefly: Agonist activity in the mouse vas deferens. The test is classed as functional. An outline of the steps: as §2
Test [3] concerns the target Kappa-type opioid receptor (Cavia porcellus, UniProt P41144). Described as §1. It counts as tissue-based.
The target of the next test is Mu-type opioid receptor (Cavia porcellus, UniProt P97266). Kind of test: Inhibitory binding constant in guinea pig brain homogenate was reported at mu site at a temperature 25 degree Centigrade labeled with [3H](D-Ala2-MePhe4,Gly-ol5)enkephalin(1 nM). The test is classed as tissue-based.
Sequence of Mu-type opioid receptor (P97266 whole entry): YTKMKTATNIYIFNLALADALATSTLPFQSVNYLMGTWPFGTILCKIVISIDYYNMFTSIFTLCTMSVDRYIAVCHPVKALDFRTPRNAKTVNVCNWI
The target in test [4] is Mu-type opioid receptor (Mus musculus) (UniProt P42866). Kind of test: Dose ratio due to Antagonist Effect at a concentration of 100 nM by normorphine, Opioid receptor mu 1 in mouse vas deferens. It counts as functional. An outline of the steps: (§3)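 Isolated guinea pig ileum myenteric plexus–longitudinal muscle and mouse vas deferens. Agonists were normorphine (μ) and ethylketazocine (κ) in both tissues, and (D-Ala2,D-Leu5)enkephalin (δ) in vas deferens. The shift in IC50 is given as dose ratio, mean ± SEM of three to five separate experiments.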
Sequence of Mu-type opioid receptor (Mus musculus) (P42866 whole entry): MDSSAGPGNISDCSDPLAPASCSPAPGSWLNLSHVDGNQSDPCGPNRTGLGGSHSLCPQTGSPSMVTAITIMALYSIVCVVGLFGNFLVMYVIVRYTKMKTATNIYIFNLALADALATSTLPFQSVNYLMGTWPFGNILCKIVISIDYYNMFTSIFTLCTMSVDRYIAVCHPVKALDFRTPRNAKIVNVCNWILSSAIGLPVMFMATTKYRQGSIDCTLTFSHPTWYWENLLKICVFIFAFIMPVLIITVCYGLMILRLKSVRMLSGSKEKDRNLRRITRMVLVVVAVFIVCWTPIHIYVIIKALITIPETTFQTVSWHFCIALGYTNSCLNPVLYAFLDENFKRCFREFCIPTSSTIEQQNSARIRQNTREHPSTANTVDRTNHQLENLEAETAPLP

Test [5] has as its target Delta-type opioid receptor (Mus musculus) (UniProt P32300). Briefly: Dose ratio due to Antagonist Effect at a concentration of 1000 nM by (D-Ala2, D-Leu5)enkephalin, Opioid receptor delta 1 in mouse vas deferens. The test is classed as functional. In short, it runs like this: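 Isolated guinea pig ileum myenteric plexus–longitudinal muscle and mouse vas deferens. Agonists were normorphine (μ) and ethylketazocine (κ) in both tissues, and (D-Ala2,D-Leu5)enkephalin (δ) in vas deferens. […] The shift in IC50 is given as dose ratio, mean ± SEM of three to five separate experiments.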

The target in test [6] is Kappa-type opioid receptor (Mus musculus) (UniProt P33534). Kind of test: Dose ratio due to Antagonist Effect at a concentration of 100 nM by ethylketazocine, Opioid receptor kappa 1 in mouse vas deferens. It counts as functional. An outline of the steps: as §3
Sequence of Kappa-type opioid receptor (Mus musculus) (P33534 whole entry): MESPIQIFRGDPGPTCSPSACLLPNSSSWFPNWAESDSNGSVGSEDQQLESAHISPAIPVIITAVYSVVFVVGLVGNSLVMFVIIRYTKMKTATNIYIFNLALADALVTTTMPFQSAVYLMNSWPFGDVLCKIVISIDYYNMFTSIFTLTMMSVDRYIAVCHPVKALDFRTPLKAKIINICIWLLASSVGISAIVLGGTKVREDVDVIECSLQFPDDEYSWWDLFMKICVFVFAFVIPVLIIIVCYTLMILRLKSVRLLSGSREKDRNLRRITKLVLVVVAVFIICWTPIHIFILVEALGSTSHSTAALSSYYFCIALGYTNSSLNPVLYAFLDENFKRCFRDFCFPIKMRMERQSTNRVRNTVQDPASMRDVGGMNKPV
For test [7], the target named is Kappa-type opioid receptor (Cavia porcellus) (UniProt P41144). Briefly: Dose ratio due to Antagonist Effect at a concentration of 100 nM by ethylketazocine, Opioid receptor kappa 1 in the guinea pig ileum longitudinal muscle myenteric plexus. It counts as functional, tissue-based. In short, it runs like this:
as §3

The target of test [8] is Mu-type opioid receptor (Cavia porcellus) (UniProt P97266). Kind of test: Dose ratio due to Antagonist Effect at a concentration of 100 nM by normorphine, Opioid receptor mu 1 in the guinea pig ileum longitudinal muscle myenteric plexus. The test is classed as functional, tissue-based. In short, it runs like this: as §3
Sequence of Mu-type opioid receptor (Cavia porcellus) (P97266 whole entry): as the sequence (P97266 whole entry) above

Each structure is given as a SMILES string.

Sequence of Kappa-type opioid receptor (Cavia porcellus) (P41144 whole entry): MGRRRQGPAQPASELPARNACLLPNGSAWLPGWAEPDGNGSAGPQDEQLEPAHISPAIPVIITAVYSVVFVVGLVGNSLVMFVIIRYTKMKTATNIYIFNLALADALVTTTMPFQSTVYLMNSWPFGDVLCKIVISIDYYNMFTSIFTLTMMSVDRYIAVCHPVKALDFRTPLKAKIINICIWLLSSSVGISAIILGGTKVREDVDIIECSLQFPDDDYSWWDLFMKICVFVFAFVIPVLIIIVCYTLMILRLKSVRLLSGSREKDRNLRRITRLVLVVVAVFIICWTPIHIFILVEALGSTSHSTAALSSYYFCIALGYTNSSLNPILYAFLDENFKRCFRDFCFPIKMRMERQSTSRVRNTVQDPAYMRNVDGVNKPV
Sequence of Delta-type opioid receptor (Mus musculus) (P32300 whole entry): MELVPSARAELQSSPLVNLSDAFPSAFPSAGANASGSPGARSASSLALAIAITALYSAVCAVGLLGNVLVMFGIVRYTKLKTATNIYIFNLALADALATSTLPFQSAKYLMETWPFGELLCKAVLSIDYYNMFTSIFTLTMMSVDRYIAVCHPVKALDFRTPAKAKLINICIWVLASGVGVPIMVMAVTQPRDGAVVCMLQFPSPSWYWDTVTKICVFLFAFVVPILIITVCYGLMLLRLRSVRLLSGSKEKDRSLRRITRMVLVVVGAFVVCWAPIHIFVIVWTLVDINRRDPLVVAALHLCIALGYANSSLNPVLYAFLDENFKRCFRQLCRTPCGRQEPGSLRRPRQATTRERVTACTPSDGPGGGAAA
Sequence of Kappa-type opioid receptor (P41144 whole entry): as the sequence (P41144 whole entry) above

In the case of `CN1CCC23c4c5ccc(O)c4O[C@H]2C(=O)CC[C@@]3(O)C1C5=O` (stereo partly drawn) [KETOXYMORPHONE], the inhibition (as a rule, the share of the control response that was lost under treatment) in test [1] is 17%; in [2], 19%. Also, the IC50 in the test listed under Cavia porcellus and in the test filed under Mus musculus was more than 1000 nM each time.

Turning to `CN1CC[C@]23c4c5ccc(O)c4O[C@H]2C(=O)CC[C@@]3(O)[C@H]1C5` [OXYMORPHONE], the concentration for half-maximal inhibition (IC50) – broadly, the concentration at which inhibition is half-maximal – in the test listed under Cavia porcellus stood at 24 nM; in the test filed under Mus musculus, 77 nM.

For `O=C1c2ccc(O)c3c2C24CCN(CC5CC5)C1[C@]2(O)CCC(=O)[C@@H]4O3` (stereo partly drawn) [KETONALTREXONE], the inhibition constant (Ki) (as a rule, a dissociation constant, usually derived from enzyme kinetics or from competition with a known ligand) is 102 nM in test [3] and 31.1 nM on Mu-type opioid receptor. Also, the Dose ratio in test [4] worked out at 0.57; in [5] it was 0.71; in test [6] it was 0.93; in test [7] it was 1.58; in [8], 1.84.
